# MT1-MMP txn act – MT1-MMP promoter reporter activation – cell-based, luciferase luminescence, primary screen; 86,000 compounds, 0.16% hits; HT1080 MT1-MMP promoter luciferase reporter, overnight; stronger effect = higher value; activation factor at 10 µM; AID 750, 2007;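 active means activation factor of at least 2 for MT1-MMP transcription at 10 µM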
# M1 agonist – M1 muscarinic receptor agonists, primary screen, CHO-M1 cells, Fluo-4 calcium, agonist mode. Muscarinic acetylcholine receptor M1. Fluo-4 calcium fluorescence; stronger effect = higher value. B-score at 10 µM. 64,000 compounds, 3% hits;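 active means fluorescence rise, raw or as B-score row- and column-corrected plate score, outside the 99.7% band of its plate's samples, either direction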
# RORa activator – activators of orphan receptor RORA, primary screen, cell-based, luminescence | AID 560, 2006 | CHO-K1 Gal4-RORA LBD luciferase reporter; percent increase over mock-subtracted basal signal | 65,000 compounds, 1.5% hits | Nuclear receptor ROR-alpha (Homo sapiens), P35398 | activation, % at 10 µM;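 active means activation above the mean of all tested compounds plus 3 SD, cut at about 49% in these data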;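 further: 0% = DMSO-treated RORA cells and 100% = added signal equal to DMSO minus mock-transfected cells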
# M1 antagonist – antagonists of rat M1 muscarinic receptor; CHO-M1 cells, Fluo-4 calcium, ACh EC80 antagonist mode; stronger effect = lower value; B-score at 10 µM; Muscarinic acetylcholine receptor M1 (Rattus norvegicus), P08482; 64,000 compounds, 3.4% hits;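 active means calcium fluorescence response, raw or row-and-column corrected B-score, differing from the plate sample mean either way at a set confidence level, mostly lower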
# SF-1 act – activators of human SF-1, primary screen, cell-based, CHO-K1, Gal4-SF-1 LBD, luciferase luminescence; 65,000 compounds, 1.9% hits; CHO-K1 Gal4-SF-1 LBD luciferase reporter; % increase over DMSO SF-1-specific signal; activation, % at 10 µM;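 active means activation above the mean activation of all tested compounds plus 3 SD, cut at about 50% in these data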
# Target sequence (Q13285 whole entry, looked up, the tested form may be a part): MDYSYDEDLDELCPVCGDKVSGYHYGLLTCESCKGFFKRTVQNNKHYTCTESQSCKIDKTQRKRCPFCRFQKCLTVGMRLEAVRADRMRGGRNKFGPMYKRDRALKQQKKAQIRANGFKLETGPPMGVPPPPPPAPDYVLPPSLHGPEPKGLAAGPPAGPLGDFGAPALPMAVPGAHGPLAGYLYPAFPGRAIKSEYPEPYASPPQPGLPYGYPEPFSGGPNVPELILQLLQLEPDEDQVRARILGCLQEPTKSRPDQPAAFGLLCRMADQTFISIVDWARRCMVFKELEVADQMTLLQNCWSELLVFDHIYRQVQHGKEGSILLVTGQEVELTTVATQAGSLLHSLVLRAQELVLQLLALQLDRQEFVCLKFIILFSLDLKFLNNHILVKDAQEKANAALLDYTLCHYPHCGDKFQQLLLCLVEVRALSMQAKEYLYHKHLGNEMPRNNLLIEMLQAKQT
#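 material = CHO-K1 cells with Gal4–hSF-1 LBD chimera plus Gal4-driven luciferase | compound = 10 µM single point, 1% DMSO | incubation = 20 h compound exposure at 37 °C after 1 h cell settling | measured by = SteadyLite luciferase luminescence | evaluation = percent activation relative to DMSO median and mock-transfected background | control set = DMSO negative control and −SF1 background wells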
# An asterisk follows results filed as active; . = no result shown. The list is not random: actives were taken first. Their share in the collection is about 6.3%.
SMILES,MT1-MMP txn act,M1 agonist,RORa activator,M1 antagonist,SF-1 act
c1ccc(N2CCN(c3nc4cc5c(cc4s3)OCO5)CC2)cc1,1.2,-1.02,69.8*,0.0923,54.6*
O=C(OCCN=C1NS(=O)(=O)c2ccccc21)C1CC(=O)N(c2ccc(Cl)cc2)C1 (configuration not stated),0.9,-0.377,-17.6,-0.793,-17.0
COc1ccc(C2CCCN2C(=O)c2cccs2)cc1 (configuration not stated),1.2,0.414,-17.0,-0.0336,8.8
COc1cccc(-c2cc(C(=O)N3CCCCC3C)no2)c1 (configuration not stated),1.4,-0.112,49.5*,0.89,86.0*
Cc1nnc2c3cnn(-c4ccc(Cl)cc4)c3ncn12,1.6,1.81,65.3*,-0.231,25.3
c1ccc(SCc2nc3ccccc3[nH]2)nc1,1.5,1.79,36.6,0.311,34.6
CCN(CCNC(=O)Cn1c(=O)sc2ccccc21)c1ccccc1,1.2,-1.09,2.4,0.705,-4.5
CCOC(=O)c1cccc(NC(=O)CN(c2ccc(C)cc2)S(=O)(=O)c2c(C)n[nH]c2C)c1,1.2,0.337,-1.6,0.264,0.6
O=C(Cc1ccccc1)Nc1ccc2oc(-c3cccnc3)nc2c1,1.2,0.244,6.3,-0.553,20.3
COc1ccc(C2C=C(c3ccc(Cl)cc3)Nc3nc(NC(C)=O)nn32)cc1 (configuration not stated),1.1,235*,-14.1,-1.7,-0.2
COC(=O)c1ccc(COC(=O)c2ccc(-n3cnnn3)cc2)o1,1.2,-0.0267,13.1,-0.0678,21.8
COc1cccc(-n2c(SCC#N)nnc2-c2cnccn2)c1,1.1,0.0417,-19.3,0.609,5.3
COc1ccc(C(=O)/C=C/Nc2cccc(C)n2)cc1OC,1.4,1.91,13.3,-0.566,87.8*
CCCCS(=O)CC(O)COc1ccc(C(C)(C)C)cc1 (configuration not stated),1.2,0.431,-5.7,0.374,-14.6
C/C(NC(=O)c1ccccc1)=C1/C(=O)CC2C1C2(C)C (configuration not stated),1.2,-0.735,68.1*,-0.0833,30.1
Cc1nc(/N=C\N(C)C)sc1C(=O)Nc1ccccc1,1.4,-0.115,52.0*,-0.584,7.9
CC(C)C1Nc2ccc(S(N)(=O)=O)cc2C2C=CCC21 (configuration not stated),1,2.13*,-1.5,-0.0391,1.1
CCCOC(=O)c1ccc(NC(=O)c2ccoc2C)cc1,1.4,-0.701,41.8,-0.0954,63.4*
CC1=CC(c2ccc(Cl)cc2)n2nc(NC(=O)c3ccccc3)nc2N1 (configuration not stated),1.4,.,.,.,.
Cc1c(C(=O)N2CCCCCC2)oc2ccccc12,1.1,-0.508,-5.1,-0.495,-2.8
Cn1cccc1Cc1nnc(SCC(=O)N2CCN(c3ccccc3)CC2)n1-c1ccc(F)cc1,1.1,0.228,-3.3,0.434,-5.5
O=C1NC(C(=O)O)=CC(c2cccc(Cl)c2Cl)N1 (configuration not stated),1.2,.,.,.,.
Cc1cccc(OCc2nc(-c3nonc3N)no2)c1C,1.4,.,81.3*,.,32.6
O=C(CCCc1cccs1)Nc1nc2c(s1)CCCC2,1.6,0.459,37.1,-0.449,73.2*
Cc1nc2ccccc2c2oc(C(=O)N3CCc4ccccc4C3)cc12,1,6.03*,18.9,0.725,8.1
SMILES,MT1-MMP txn act,M1 agonist,RORa activator,M1 antagonist,SF-1 act
COCCN(CCOC)c1ncnc2c1cnn2-c1ccc(Cl)cc1,1.2,-0.155,55.0*,0.421,32.7
COC(=O)[C@@]1(Cc2ccc(OC)cc2)[C@H]2c3cc(C(=O)N4CCCC4)n(Cc4ccc(C)c(F)c4F)c3C[C@H]2CN1C(=O)c1ccccc1,1,.,.,.,.
O=C(Nc1ccc2nn(-c3ccccc3)nc2c1)c1cccnc1,1.4,-0.67,45.9,0.106,60.6*
Cc1ccc(NC(=O)CN(C)C(=O)CSc2nc3ccccc3o2)cc1,1.1,.,.,.,.
COc1ccc(-c2nnc(CSc3nc4ccccc4c(=O)n3CC3CCCO3)o2)cc1OC (configuration not stated),1.1,-0.9,-13.9,0.356,-11.7
O=C(NCCN1C(=O)C2C3C=CC(C3)C2C1=O)Nc1ccc(Br)cc1 (configuration not stated),.,-0.467,84.3*,0.324,83.7*
Cc1c(-c2cccs2)[n+](=O)c2c(n1[O-])CCCCC2,1,0.648,-3.1,0.535,-4.8
CCOC(=O)c1cnc2c(-c3ccccc3)c(C)nn2c1N,1.4,0.844,15.0,0.372,15.3
C=CCn1c(CCNC(=O)c2cccs2)nnc1SCC(=O)Nc1cccc(F)c1,1,.,.,.,.
CCOC(=O)c1cnn(-c2ccccn2)c1N,1.4,-0.0863,53.0*,-0.00201,34.9
CC1Cc2ccccc2N1C(=O)CSc1nnc2c(n1)[nH]c1ccc(F)cc12 (configuration not stated),1.1,.,.,.,.
CCc1cc2c(=O)c(-c3cnn(-c4ccccc4)c3)c(C)oc2c(CN2CCCCC2)c1O,1.1,.,.,.,.
Cc1ccc(C)c(N(CC(N)=O)S(C)(=O)=O)c1,1,0.0671,7.1,2.14*,-18.4
COc1cccc(NC(=O)Cn2c(=O)c3c(ncn3Cc3ccccc3)n(Cc3ccccc3)c2=O)c1,1,.,.,.,.
CCCCOC(=O)Nc1ccc(C(N)=O)cc1,1.7,.,.,.,.
O=C(COC(=O)CCc1c[nH]c(=O)[nH]1)Nc1ccccc1,.,-0.0605,-15.5,0.056,13.7
COC(=O)Cn1c(C)nc2c(sc3nc(C)cc(C)c32)c1=O,1.2,-0.122,39.9,-0.765,50.1*
CC(C)N1C(=O)CCC1C(=O)NCCc1ccc(Cl)cc1 (configuration not stated),1.1,0.436,-9.7,0.105,12.2
O=C(c1ccc(Br)o1)N1CCN(c2ncccn2)CC1,0.9,.,.,.,.
CN(C)/C=N/c1nc2ccc3c(c2s1)CCCC3,1.6,0.236,65.7*,-0.335,59.3*
O=c1nc(NCc2ccco2)sc2ncccc12,1.1,-0.0581,-19.3,0.403,0.8
COc1c(C)cccc1C(=O)Nc1ccc(N2CCN(S(C)(=O)=O)CC2)cc1,1.9,0.161,46.5,0.0405,106.8*
CCCCOc1ccc(-c2nnn(C(C)(C)C(=O)OC)n2)cc1,1.5,0.297,22.7,1.55*,33.7
COc1c(C)cccc1C(=O)Nc1ccc(CN2CCOCC2)cc1,1.3,-0.542,37.0,-0.0693,62.2*
c1ccc(NC2=Nc3ccccc3CS2)cc1,1.5,0.619,89.4*,0.0944,24.1
SMILES,MT1-MMP txn act,M1 agonist,RORa activator,M1 antagonist,SF-1 act
COc1cccc(N2CCN(c3ncnc4c3[nH]c3ccc(F)cc34)CC2C)c1 (configuration not stated),0.3,7.78*,-95.2,-6.13*,-96.1
Cc1c(NC(=O)C(C)N2CC(C)OC(C)C2)c(=O)n(-c2ccccc2)n1C (configuration not stated),1,-0.0822,-12.9,1.77*,-6.2
Cc1cc(C(=O)OCC(=O)N2CCc3ccccc32)c(C)o1,1.2,-0.586,-2.2,-0.146,53.6*
CCn1ccc(C(=O)Nc2ccc(Cl)cn2)n1,1.3,0.125,58.8*,-0.193,77.8*
Cc1ccc(C(=O)Nc2ccccc2C(=O)NC(C(=O)O)C(C)C)cc1 (configuration not stated),1.3,.,.,.,.
O=C(CC(Nc1ccc(F)cc1)C(=O)O)c1ccccc1 (configuration not stated),0.7,-0.219,62.0*,-0.175,41.7
CCn1cc(C2=NOC(C(=O)Nc3cc(OC)c(Cl)cc3OC)C2)c(C)n1 (configuration not stated),1.2,-1.68,-16.3,-0.68,-4.7
CCC(C)NC(=O)CCNS(=O)(=O)c1ccc(Br)cc1 (configuration not stated),1.2,-0.00554,-4.9,-0.385,-1.5
CCCCCOc1ccc(CN2CCOCC2)cc1Cl,1.7,0.324,39.9,0.00084,61.3*

# High-throughput results: PubChem, several laboratories
